Assay results collected from several papers.
Each line is one published result; the experiments were not run side by side.
Target: Serine/threonine-protein kinase TAO3 (TAOK3, Homo sapiens, UniProt Q9H2K8)
One construct used (Q9H2K8 1-898): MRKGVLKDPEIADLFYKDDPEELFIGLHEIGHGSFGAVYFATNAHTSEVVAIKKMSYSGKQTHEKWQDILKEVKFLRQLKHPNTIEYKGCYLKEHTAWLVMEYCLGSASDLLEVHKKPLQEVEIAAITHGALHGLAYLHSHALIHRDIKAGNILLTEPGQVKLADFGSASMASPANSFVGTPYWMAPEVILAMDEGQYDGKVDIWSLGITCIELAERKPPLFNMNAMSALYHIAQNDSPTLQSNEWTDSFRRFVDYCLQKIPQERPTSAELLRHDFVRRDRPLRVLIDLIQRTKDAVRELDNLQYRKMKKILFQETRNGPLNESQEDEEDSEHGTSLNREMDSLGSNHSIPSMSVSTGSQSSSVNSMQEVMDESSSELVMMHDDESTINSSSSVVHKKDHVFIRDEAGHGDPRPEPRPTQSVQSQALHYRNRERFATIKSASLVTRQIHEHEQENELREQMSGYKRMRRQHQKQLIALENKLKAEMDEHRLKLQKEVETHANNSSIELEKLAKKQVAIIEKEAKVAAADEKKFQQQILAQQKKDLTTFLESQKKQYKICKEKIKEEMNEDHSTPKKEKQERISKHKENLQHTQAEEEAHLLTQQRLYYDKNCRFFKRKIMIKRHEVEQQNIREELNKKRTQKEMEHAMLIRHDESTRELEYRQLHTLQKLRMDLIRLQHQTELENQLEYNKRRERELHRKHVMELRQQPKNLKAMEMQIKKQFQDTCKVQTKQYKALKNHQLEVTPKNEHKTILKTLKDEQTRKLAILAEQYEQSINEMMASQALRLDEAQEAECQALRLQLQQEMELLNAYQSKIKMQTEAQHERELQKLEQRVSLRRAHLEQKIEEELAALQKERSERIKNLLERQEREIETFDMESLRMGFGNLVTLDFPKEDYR

Compound	assay	setting	remaining binding [%]
O=C(Nc1c[nH]nc1C(=O)NC1CCNCC1)c1cc(F)cc(F)c1	binding, competition with immobilised ligand	1 µM	70
c1ccc(N2CCN(Cc3nc4ccccc4[nH]3)CC2)nc1	binding, competition with immobilised ligand	1 µM	86
c1cncc(-c2cccc(Nc3nccc(NC4CCCCC4)n3)c2)c1	binding, competition with immobilised ligand	10 µM	98
Cc1cnn2ncc(-c3ccnc(N(C)C)n3)c2c1	binding	1 µM	91
CCN1CCN(Cc2ccc(C(=O)Nc3ccc(C)c(Oc4ccc5c(c4)CC(=O)N5)c3)cc2C(F)(F)F)CC1	binding, competition with immobilised ligand	1 µM	100
N[C@@H]1CCN(c2nccc(-c3cnn4ncccc34)n2)C1	binding	1 µM	100
O=C(c1ccc(Nc2ncc(Cl)c(-c3ccc(Cl)s3)n2)cc1)N1CCC(N2CCCC2)CC1	binding, competition with immobilised ligand	1 µM	49
C[C@H]1CCN(c2nccc(-c3cnn4ncccc34)n2)C1	binding	1 µM	86
Nc1cnc(N2CCc3cc(S(=O)(=O)Nc4c(F)cc(Cl)cc4F)cc(N4CCCC4=O)c32)nc1	cell-free assay, competition with immobilised ligand	1 µM	70
Cc1cnc(Nc2ccc(C(=O)N3CCC(N4CCCC4)CC3)cc2)nc1-c1cc2ccccc2s1	binding, competition with immobilised ligand	1 µM	77
CC1CCCN1c1nccc(-c2cnn3ncccc23)n1 (stereo not shown)	binding	1 µM	48
CNC(=O)[C@@H]1CC[C@@H](n2c(-c3ccc4cnccc4c3)nc3ccc(C(=O)NCc4cccc(C(N)=O)c4)cc32)C1	binding, competition with immobilised ligand	1 µM	93
c1cnn2ncc(-c3ccnc(N4CCC45COC5)n3)c2c1	binding	1 µM	73
C[C@@H](c1ccc(-n2cnc3c(N)ncnc32)cc1)N1CCc2nn(C)c(Cc3ccccc3)c2C1=O	binding, competition with immobilised ligand	0.1 µM	77
CC1=C(C#N)[C@@H](c2ccc3[nH]nc(C)c3c2)C(C#N)=C(c2ccc(Cl)cc2)N1	cell-free assay, competition with immobilised ligand	1 µM	100
COc1cnc(Nc2cccc(S(N)(=O)=O)c2)nc1N1CCN(c2ccccc2)CC1	binding, competition with immobilised ligand	1 µM	85
C[C@@H]1CN(c2cc(-c3nn(C)c4ccc(OC5(C)CC5)cc34)ncn2)C[C@H](C)O1	binding, competition with immobilised ligand	1 µM	35
FC(F)(F)Oc1cccc(-c2cnc3ccc(-c4ccncc4)nn23)c1	binding, competition with immobilised ligand	5 µM	72
Cn1cc(Cl)c2c(Oc3c(F)cc(Nc4cc(Cl)nc(N)n4)cc3F)ccnc21	cell-free assay, competition with immobilised ligand	0.1 µM	100
CN(C)c1nccc(-c2cnc3ncccn23)n1	binding	1 µM	68
C[C@H](c1ccnc(Nc2nc3ccc(-c4cc(N(C)C)ncn4)cc3[nH]2)c1)N1CCN(C(=O)CC(F)(F)F)CC1	cell-free assay, competition with immobilised ligand	0.1 µM	41
O=C(c1ccc(Nc2ncc(Cl)c(-c3cc4ccccc4s3)n2)cc1)N1CCC(N2CCCC2)CC1	binding, competition with immobilised ligand	1 µM	68
